Laboratory results published in ChEMBL document CHEMBL4834403, “Design and Synthesis of Novel Epigenetic Inhibitors Targeting Histone Deacetylases, DNA Methyltransferase 1, and Lysine Methyltransferase G9a with In Vivo Efficacy in Multiple Myeloma” (J Med Chem, 2021).
Calls of active or inactive are those of the source. The rule behind the calls is not given here.

Legend:
[1] = biological target: DNA (cytosine-5)-methyltransferase 1 (Homo sapiens, UniProt P26358); experiment: Inhibition of human DNMT1 enzyme using polydeoxy-inosine polydeoxy-cytosine DNA as substrate incubated for 15 mins in presence of SAM by TR-FRET assay
DNA (cytosine-5)-methyltransferase 1, sequence (P26358 whole entry): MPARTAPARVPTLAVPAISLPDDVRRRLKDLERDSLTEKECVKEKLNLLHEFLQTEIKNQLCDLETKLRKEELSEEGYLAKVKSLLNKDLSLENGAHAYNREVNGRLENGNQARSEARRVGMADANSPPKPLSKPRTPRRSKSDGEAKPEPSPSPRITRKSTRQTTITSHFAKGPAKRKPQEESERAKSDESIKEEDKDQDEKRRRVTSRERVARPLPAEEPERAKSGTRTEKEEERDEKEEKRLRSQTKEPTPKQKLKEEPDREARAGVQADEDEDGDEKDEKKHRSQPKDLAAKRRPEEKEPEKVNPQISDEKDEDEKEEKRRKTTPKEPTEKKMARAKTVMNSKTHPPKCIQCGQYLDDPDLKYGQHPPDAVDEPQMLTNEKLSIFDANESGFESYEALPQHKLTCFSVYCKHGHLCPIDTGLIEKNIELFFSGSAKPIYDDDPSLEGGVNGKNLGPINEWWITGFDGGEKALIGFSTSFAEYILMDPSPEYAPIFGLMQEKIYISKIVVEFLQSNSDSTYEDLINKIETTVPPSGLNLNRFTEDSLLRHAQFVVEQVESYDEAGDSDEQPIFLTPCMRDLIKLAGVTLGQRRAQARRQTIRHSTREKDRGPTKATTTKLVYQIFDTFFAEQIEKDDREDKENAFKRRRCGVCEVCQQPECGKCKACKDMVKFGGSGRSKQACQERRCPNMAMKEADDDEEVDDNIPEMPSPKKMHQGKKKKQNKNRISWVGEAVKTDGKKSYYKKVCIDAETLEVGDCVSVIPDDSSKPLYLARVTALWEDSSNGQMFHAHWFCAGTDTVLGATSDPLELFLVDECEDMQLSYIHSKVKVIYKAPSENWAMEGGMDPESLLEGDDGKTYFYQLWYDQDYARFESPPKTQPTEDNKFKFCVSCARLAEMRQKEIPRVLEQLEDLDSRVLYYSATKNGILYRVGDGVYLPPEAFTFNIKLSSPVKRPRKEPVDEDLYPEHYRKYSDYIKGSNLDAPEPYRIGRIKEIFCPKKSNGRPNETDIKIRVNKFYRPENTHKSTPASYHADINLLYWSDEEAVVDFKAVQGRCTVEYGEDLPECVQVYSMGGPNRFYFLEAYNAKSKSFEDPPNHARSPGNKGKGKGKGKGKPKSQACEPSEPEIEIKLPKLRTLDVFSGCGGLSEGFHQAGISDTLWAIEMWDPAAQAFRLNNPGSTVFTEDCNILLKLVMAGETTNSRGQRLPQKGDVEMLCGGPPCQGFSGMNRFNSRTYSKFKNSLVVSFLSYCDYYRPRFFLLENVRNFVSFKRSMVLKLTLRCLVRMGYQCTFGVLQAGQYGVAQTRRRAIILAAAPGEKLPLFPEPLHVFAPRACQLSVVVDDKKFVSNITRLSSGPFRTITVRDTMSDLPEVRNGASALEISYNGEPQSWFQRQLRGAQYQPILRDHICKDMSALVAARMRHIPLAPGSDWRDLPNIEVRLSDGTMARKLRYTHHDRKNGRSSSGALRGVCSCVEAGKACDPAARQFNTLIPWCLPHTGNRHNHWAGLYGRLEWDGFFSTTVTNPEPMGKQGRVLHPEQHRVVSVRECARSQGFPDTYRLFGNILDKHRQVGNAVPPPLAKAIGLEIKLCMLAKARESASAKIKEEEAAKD

[2] = biological target: Histone deacetylase 3/Nuclear receptor corepressor 2 (HDAC3/NCoR2) (Homo sapiens, UniProt O15379); experiment: Inhibition of full length human C-terminal His-tagged HDAC3/human N-terminal GST-agged NCOR2 using fluorogenic acetylated peptide as substrate incubated for 30 mins by fluorescence plate reader assay; format: protein-complex assay
[3] = biological target: T1, Histone-lysine N-methyltransferase EHMT2 (Homo sapiens, UniProt Q96KQ7); experiment: Inhibition of human G9a enzyme using histone monomethyl-H3K9 peptide as substrate incubated for 1 hr in presence of SAM by TR-FRET assay
T1 sequence (Q96KQ7 whole entry): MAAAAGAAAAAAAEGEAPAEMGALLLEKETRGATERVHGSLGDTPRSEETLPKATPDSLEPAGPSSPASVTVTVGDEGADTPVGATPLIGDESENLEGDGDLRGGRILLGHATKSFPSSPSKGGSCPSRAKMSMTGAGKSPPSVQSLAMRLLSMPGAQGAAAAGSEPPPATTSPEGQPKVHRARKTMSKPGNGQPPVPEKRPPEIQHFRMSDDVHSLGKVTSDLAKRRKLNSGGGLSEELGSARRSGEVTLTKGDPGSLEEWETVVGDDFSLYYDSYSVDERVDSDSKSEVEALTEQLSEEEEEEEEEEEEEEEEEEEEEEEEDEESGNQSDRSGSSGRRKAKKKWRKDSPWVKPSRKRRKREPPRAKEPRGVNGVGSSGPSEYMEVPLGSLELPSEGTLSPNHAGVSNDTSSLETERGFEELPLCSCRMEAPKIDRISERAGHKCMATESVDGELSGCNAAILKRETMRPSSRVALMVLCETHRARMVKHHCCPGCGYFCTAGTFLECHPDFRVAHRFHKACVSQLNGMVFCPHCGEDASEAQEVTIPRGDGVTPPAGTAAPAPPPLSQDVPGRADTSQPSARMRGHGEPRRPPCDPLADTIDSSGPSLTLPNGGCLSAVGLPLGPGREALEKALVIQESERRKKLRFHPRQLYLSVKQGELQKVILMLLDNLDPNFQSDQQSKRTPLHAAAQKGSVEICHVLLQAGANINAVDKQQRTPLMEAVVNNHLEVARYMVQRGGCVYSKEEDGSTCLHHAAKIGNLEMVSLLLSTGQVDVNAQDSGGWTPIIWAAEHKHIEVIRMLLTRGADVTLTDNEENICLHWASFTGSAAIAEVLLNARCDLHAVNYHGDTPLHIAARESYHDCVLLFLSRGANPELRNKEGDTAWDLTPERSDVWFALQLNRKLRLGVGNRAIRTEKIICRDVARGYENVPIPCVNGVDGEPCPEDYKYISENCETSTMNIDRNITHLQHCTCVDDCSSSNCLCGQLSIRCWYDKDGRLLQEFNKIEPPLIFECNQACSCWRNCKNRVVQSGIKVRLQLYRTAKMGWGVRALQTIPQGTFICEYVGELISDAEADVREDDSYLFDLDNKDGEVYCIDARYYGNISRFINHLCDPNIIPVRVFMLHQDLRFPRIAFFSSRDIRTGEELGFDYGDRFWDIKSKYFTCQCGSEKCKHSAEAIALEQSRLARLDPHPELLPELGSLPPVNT

[4] = Permeability of the compound in PBS/EtOH buffer (70:30) incubated for 18 hrs by UV plate reader based PAMPA assay; format: ADME; conditions: read-out: permeability
[5] = system: MM1.S; experiment: Antiproliferative activity against human MM1.S cells assessed as inhibition of cell proliferation measured up to 72 hrs by CellTiter96 Aqueous one reagent based assay; format: functional
[6] = biological target: T2, Protein deacetylase HDAC6 (Homo sapiens, UniProt Q9UBN7); experiment: Inhibition of full length human N-terminal GST-tagged HDAC6 using fluorogenic acetylated peptide as substrate incubated for 30 mins by fluorescence plate reader assay
T2 sequence (Q9UBN7 whole entry): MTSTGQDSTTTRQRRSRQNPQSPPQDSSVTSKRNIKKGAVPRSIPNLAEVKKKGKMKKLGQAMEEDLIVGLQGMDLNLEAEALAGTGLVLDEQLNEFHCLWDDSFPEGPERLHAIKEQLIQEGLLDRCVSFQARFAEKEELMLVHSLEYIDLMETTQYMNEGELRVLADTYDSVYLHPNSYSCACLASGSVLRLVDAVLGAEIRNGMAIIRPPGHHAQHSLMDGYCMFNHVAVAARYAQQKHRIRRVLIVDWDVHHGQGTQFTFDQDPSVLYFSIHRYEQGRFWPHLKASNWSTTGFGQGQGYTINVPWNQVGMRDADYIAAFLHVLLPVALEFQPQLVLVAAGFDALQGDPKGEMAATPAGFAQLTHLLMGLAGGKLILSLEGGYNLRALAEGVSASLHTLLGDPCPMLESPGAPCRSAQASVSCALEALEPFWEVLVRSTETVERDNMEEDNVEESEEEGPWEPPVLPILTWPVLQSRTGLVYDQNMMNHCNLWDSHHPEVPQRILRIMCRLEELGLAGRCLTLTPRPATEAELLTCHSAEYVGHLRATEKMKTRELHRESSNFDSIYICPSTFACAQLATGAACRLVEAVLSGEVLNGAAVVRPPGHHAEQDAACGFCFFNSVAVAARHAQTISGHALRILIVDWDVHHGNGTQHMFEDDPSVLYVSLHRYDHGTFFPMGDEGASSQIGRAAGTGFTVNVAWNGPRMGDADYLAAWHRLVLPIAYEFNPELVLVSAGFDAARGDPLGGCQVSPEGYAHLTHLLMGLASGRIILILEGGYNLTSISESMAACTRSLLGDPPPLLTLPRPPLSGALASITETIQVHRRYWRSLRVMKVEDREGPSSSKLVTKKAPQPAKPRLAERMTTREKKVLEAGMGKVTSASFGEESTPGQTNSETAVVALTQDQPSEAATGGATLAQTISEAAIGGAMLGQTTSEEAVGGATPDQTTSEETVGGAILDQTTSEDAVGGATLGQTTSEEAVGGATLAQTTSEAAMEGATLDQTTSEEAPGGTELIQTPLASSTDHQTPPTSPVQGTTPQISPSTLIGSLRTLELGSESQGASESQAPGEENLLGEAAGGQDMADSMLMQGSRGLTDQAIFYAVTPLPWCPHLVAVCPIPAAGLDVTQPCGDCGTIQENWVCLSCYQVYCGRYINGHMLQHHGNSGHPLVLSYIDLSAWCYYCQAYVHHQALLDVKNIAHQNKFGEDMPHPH

[7] = biological target: Histone deacetylase 1 (Homo sapiens, UniProt Q13547); experiment: Inhibition of full length human C-terminal His-tagged/C-terminal Flag-tagged HDAC1 using fluorogenic acetylated peptide as substrate incubated for 30 mins by fluorescence plate reader assay
Histone deacetylase 1, sequence (Q13547 whole entry): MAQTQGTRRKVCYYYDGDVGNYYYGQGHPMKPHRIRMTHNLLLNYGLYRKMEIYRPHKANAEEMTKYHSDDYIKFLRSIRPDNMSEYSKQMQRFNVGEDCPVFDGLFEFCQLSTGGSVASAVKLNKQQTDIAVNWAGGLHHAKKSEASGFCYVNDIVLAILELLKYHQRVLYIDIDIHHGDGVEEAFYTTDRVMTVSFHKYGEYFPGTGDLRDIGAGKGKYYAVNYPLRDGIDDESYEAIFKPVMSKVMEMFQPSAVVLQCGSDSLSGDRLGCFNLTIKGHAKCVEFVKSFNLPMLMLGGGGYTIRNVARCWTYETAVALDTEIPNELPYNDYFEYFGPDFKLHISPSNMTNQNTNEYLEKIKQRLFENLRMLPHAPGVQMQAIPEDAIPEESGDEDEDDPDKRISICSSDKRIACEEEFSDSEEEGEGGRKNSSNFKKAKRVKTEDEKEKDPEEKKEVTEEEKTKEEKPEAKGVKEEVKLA

[8] = biological target: Histone deacetylase 2 (Homo sapiens, UniProt Q92769)
Histone deacetylase 2, sequence (Q92769 whole entry): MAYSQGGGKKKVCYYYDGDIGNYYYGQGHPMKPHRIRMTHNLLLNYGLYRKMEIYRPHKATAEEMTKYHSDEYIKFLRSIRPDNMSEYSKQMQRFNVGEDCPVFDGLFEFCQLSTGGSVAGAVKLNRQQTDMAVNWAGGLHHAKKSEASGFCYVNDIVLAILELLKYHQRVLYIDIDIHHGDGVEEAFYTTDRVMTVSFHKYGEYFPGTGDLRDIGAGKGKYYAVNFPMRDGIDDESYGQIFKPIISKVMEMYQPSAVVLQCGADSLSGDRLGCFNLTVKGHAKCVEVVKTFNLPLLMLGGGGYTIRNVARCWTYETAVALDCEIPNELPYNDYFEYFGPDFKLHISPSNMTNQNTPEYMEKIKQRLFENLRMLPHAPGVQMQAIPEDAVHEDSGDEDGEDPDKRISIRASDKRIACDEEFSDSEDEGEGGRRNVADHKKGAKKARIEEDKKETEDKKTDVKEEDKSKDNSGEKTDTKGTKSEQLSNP

[9] = system: THLE-2; experiment: Cytotoxicity against human THLE-2 cells assessed as decrease in cell viability measured after 72 hrs by Vialight-plus cell proliferation assay; format: cell-based; conditions: thle-2, 72 h
How it was run: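 Human THLE-2 cells exposed to compound for 72 h. Cytotoxicity reported as LC50 and pLC50, averaged from at least two independent experiments on different days.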

[10] = biological target: T3, Histone-lysine N-methyltransferase EHMT2 (Homo sapiens) (UniProt Q96KQ7); experiment: Inhibition of G9A in human MM1.S cells assessed as decrease in H3K9Me2 levels up to 50 uM after 48 hrs by Western blot analysis; format: cell-based; conditions: dose microM <=50, time 48.0 hrs
T3 sequence (whole entry): T1 sequence (Q96KQ7 whole entry)
How it was run: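 MM1.S cells exposed 48 h across a concentration range. Global H3K9Ac and H3K9me2 read by Western blot; run in duplicate.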

[11] = biological target: T4, Histone-lysine N-methyltransferase EHMT2 (Mus musculus, UniProt Q9Z148); experiment: Inhibition of mouse thymus 6His-sumo-tagged G9a (969 to 1263 residues) expressed in Escherichia coli BL21 (DE3) using histone H3 as substrate incubated for 30 mins by MALDI-TOF-MS analysis
T4 sequence (Q9Z148 whole entry): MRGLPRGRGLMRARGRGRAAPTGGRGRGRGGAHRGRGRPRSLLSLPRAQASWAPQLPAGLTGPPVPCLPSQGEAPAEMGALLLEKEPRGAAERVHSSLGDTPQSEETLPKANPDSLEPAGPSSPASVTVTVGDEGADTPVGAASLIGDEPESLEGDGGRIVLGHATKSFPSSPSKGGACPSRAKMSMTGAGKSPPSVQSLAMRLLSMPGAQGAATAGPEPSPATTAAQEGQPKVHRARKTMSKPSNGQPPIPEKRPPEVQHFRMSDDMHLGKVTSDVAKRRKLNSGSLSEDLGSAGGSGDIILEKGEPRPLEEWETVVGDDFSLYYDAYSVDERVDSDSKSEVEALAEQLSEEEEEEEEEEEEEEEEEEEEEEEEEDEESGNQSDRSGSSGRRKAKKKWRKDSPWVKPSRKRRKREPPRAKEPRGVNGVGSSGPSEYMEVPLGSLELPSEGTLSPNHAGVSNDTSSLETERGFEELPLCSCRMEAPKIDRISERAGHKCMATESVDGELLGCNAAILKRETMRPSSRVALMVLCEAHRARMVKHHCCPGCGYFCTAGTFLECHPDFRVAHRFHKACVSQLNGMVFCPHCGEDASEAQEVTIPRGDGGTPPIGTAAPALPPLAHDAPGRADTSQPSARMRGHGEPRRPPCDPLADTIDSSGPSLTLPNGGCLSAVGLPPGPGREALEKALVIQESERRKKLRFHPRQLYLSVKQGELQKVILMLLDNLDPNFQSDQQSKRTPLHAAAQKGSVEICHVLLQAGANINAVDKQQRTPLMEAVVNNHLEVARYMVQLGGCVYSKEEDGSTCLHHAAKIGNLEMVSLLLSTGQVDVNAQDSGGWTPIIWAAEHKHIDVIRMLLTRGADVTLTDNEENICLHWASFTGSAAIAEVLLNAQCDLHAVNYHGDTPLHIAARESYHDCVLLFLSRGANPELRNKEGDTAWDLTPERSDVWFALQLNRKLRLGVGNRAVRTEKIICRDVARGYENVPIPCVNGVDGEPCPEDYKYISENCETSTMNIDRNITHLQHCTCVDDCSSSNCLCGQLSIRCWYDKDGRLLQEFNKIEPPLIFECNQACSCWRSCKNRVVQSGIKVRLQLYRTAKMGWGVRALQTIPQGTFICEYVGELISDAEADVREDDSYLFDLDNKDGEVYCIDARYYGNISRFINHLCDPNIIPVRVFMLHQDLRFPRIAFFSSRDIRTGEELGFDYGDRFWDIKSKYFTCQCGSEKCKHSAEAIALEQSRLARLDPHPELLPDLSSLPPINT

[12] = time hrs <=72, read-out: pGI50 (converted)

| SMILES | IC50 [1] [nM] | IC50 [2] [nM] | IC50 [3] [µM] | Papp at 18 h [4] [×10⁻⁶ cm/s] | GI50 ([5]; time hrs <=72, read-out: GI50) [nM] | GI50 [5, 12] [nM] | IC50 [6] [nM] | IC50 [7] [nM] | IC50 [8] [nM] | LC50 [9] [µM] | pLC50 [9] | inhibition [10] | IC50 [11] [µM] |
| --- | --- | --- | --- | --- | --- | --- | --- | --- | --- | --- | --- | --- | --- |
| COc1cc2nc(-c3ccc(C)o3)cc(NCC3CCC(C(=O)NO)CC3)c2cc1OC (configuration not stated) | 2850 | 206 | > 10 | 0.393 | 5830 | 5750 | 41 | 38 | 274 | 9.6 | 5.02 |  |  |
| COc1cc2nc(-c3ccc(C)o3)cc(NCC3C4CCC3CN(c3ncc(C(=O)NO)cn3)C4)c2cc1OC (configuration not stated) | 1680 | 33 | > 10 | 0.959 | 459 | 457 | 239 | 22 | 125 | 1.35 | 5.87 |  |  |
| COc1cc2nc(-c3ccc(C)o3)cc(NCc3ccc(C(=O)NO)cc3)c2cc1OC | 5400 | 44 | > 10 | 0.534 | 520 | 525 | 22 | 14 | 91 | 2.33 | 5.63 |  |  |
| COc1cc2nc(-c3ccc(C)o3)cc(NC3CCN(c4ncc(C(=O)NO)cn4)CC3)c2cc1OC | 7140 | 73 | > 10 | 0.596 | 1020 | 1020 | 343 | 63 | 409 | 3.09 | 5.51 |  |  |
| COc1cc2c(cc1OCCCN1CCCC1)N=C(N)C21CCC1 |  |  |  |  |  |  |  |  |  |  |  | Active |  |
| COc1cc2c(NCc3ccc(C(=O)NO)cc3)cc(-c3ccc(C)o3)nc2cc1OCCCN1CCCC1 | 795 | 21 | 0.471 | 0.1 | 4500 | 4470 | 11 | 9 | 60 | 11.3 | 4.95 |  |  |
| COc1ccc2c(NC3CCN(Cc4ccccc4)CC3)nc(NCCNC(=O)CCCCCC(=O)NO)nc2c1 |  |  |  |  |  |  |  |  |  |  |  |  | 7.14 |
